In test [1] the test system is insulin receptor (IR) pre-mRNA alternative splicing. Briefly: IR splicing assay. Type of test: cell-based. The conditions noted are these: 50 µM, DM1 cell model.
In test [2] the test system is (CUG)960 foci in HeLa cells transfected with DMPK-CUG960 and GFP-MBNL1. Briefly: FISH / confocal microscopy of ribonuclear foci in fixed DM1 cell model. The note with it: 50 µM, 48 h. Type of test: cell-based. The method, boiled down:
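HeLa cells (ca. 120,000/well, on coverslips) were co-transfected next day at 70–80% confluence with 500 ng DMPK–CUG960 (or CUG0 control) and 500 ng GFP-MBNL1 plasmids using Lipofectamine. After 4 h the medium was changed and test compound added (20–100 µM) for two days; 50 µM spermine served as the control compound. Cells were fixed (4% PFA), permeabilized and probed with Cy3-(CAG)10 for 2 h at 37 °C. Nuclei were stained with TO-PRO-3 and scored by confocal microscopy; results are mean ± standard error of ≥3 independent experiments with two-tailed p-values.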

Consider `NCCCNCCCCNCCCN` [spermine, reference compound], for which the “effect on the IR mis-splicing” value in test [1] was “no effect”. For the same compound, in test [2], the “effect on (CUG)960 foci” value is reported as “no effect”.

Values taken from PMC3683132 (ACS chemical biology, 2013).
